Here are results for 8 compounds from ChEMBL document CHEMBL1154067, “Antiviral and cytotoxic activities of aminoarylazo compounds and aryltriazene derivatives” (Bioorg Med Chem, 2009).

A word on the EC50: it is the midpoint of the concentration-response curve. Broadly, the CC50 is the concentration that lowers cell viability or growth by half.

The subject of one series is Human alphaherpesvirus 1. Put plainly: Antiviral activity against HSV1 infected in Vero-76 cells after 3 days by plaque reduction assay. It is filed as functional, organism-based. Conditions: Human alphaherpesvirus 1, Vero 76, 72 h. In general terms: Plaques are areas of infected cells; plaque reduction assays count them against a control.
Series [1] has as its system Respiratory syncytial virus. The series can be described thus: Antiviral activity against Respiratory syncytial virus A2 infected in Vero-76 cells after 5 days by plaque reduction assay. It is filed as functional, organism-based. Conditions: human respiratory syncytial virus, A2, Vero 76, 120 h.
The nature of series [2]: Cytotoxicity against MDBK cells after 48 to 96 hrs by MTT assay. It is filed as cell-based, Bos taurus. As to conditions: cattle. In short, it runs like this:
(§1)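 Mock-infected cells in maintenance medium, MDBK at 6 × 10^5 and BHK at 1 × 10^6 cells/mL initial density, with or without serial compound dilutions. Run in parallel with antiviral assays. Viability by MTT after 48–96 h at 37 °C, 5% CO2. CC50 = concentration reducing viability 50%.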
(In general: Formazan colour is commonly taken as a measure of viable cells.)

Series [3] in a line: (§2) Cytotoxicity against african green monkey Vero 76 cells by crystal violet staining. Conditions: chlorocebus sabaeus, Vero 76 cells. It is filed as cell-based. The procedure, abridged:
(§3)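 Mock-infected Vero 76 seeded at 4 × 10^5 cells/mL, run in parallel with plaque assays, with or without serial compound dilutions. Cell number of monolayers determined by crystal violet staining. CC50 = concentration reducing viable cell number 50%.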

Series [4] deals with Mammalian orthoreovirus 1. The series can be described thus: Antiviral activity against Reovirus-1 infected in BHK-21 cells assessed as inhibition of virus-induced cytopathicity after 3 to 4 days by MTT assay. In kind it is functional, organism-based. Conditions: Mammalian orthoreovirus 1, BHK-21. In short, it runs like this:
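BHK-21 cells seeded at 5 × 10^4 cells/well, grown overnight to confluent monolayers at 37 °C in 5% CO2, then infected at m.o.i. 0.01 in serum-free medium. One hour later, MEM Earle's with 1% final inactivated FCS added, with or without serial compound dilutions. Viability read by MTT after 3–4 days at 37 °C. EC50 is the concentration giving 50% protection from cytopathogenicity.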
In general terms: Damage to the host cells serves as the signal in cytopathic effect assays.

The next series deals with Poliovirus 1. Put plainly: Antiviral activity against Human poliovirus 1 strain Sabin after 2 days by plaque reduction assay. In kind it is functional. Conditions: for EC50: Enterovirus C, 48 h.
For a further series, the system named is Yellow fever virus. The series can be described thus: Antiviral activity against Yellow fever virus infected in BHK-21 cells assessed as inhibition of virus-induced cytopathicity after 3 to 4 days by MTT assay. It is filed as functional, organism-based.
The nature of series [5]: Cytotoxicity against hamster BHK21 cells assessed as reduction in cell viability after 48 to 96 hrs by MTT assay. In kind it is cell-based, Mesocricetus auratus, BHK-21. The procedure, abridged: as §1
Series [6] in a line: (§4) Cytotoxicity against human MT4 cells after 96 hrs by MTT assay. It is filed as cell-based. As to conditions: MT4 cells. In short, it runs like this:
(§5)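 Exponentially growing mock-infected MT-4 seeded at 1 × 10^5 cells/mL in RPMI-1640 with 10% FCS, penicillin and streptomycin. Incubated with or without serial compound dilutions at 37 °C, 5% CO2. Viability by MTT after 96 h. CC50 = concentration reducing viability 50%.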

Series [7] deals with Bovine viral diarrhea virus 1. Put plainly: Antiviral activity against Bovine viral diarrhea virus infected in MDBK cells assessed as inhibition of virus-induced cytopathicity after 3 to 4 days by MTT assay. In kind it is functional, organism-based. As to conditions: Bovine viral diarrhea virus isolates and strains.
The next series relates to Coxsackievirus B2. Put plainly: Antiviral activity against Coxsackie virus type B2 virus infected in african green monkey Vero-76 cells after 3 days by plaque reduction assay. It is filed as functional, organism-based. Conditions: Enterovirus B, Vero 76, 72 h. The procedure, abridged: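 Vero 76 cells seeded at 2 × 10^5 cells/well, grown overnight to confluence at 37 °C in 5% CO2, then infected at 50–100 PFU/well. Unadsorbed virus removed. Overlay of DMEM with 1% inactivated FCS and 0.75% methylcellulose, with or without serial compound dilutions. After 3 days at 37 °C, fixed and stained with crystal violet in PBS/50% ethanol; plaques counted. EC50 is the concentration reducing plaque number by 50%.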

In series [8] the test system is Vesicular stomatitis virus. The series can be described thus: Antiviral activity against Vesicular stomatitis virus after 2 days by plaque reduction assay. It is filed as functional, organism-based.
The next series has as its system Vaccinia virus. Put plainly: Antiviral activity against Vaccinia virus after 3 days by plaque reduction assay. In kind it is functional, organism-based. As to conditions: Orthopoxvirus vaccinia.
Series [9] relates to Human immunodeficiency virus 1. Put plainly: Antiviral activity against HIV1 infected in human MT4 cells assessed as inhibition of virus-induced cytopathicity after 4 days by MTT assay. In kind it is functional, organism-based.
The subject of another series is MT4. The description is as §4. It is filed as cell-based. As to conditions: mt4, 96 h. In short, it runs like this: as §5
The subject of the next series is Vero. The series is described as §2. As to conditions: chlorocebus sabaeus, vero. In kind it is cell-based. The procedure, abridged:
as §3

The source made the active and inactive calls. Bounds are passed on as bounds.

For `C[C@@]1(O)[C@H](O)[C@@H](CO)O[C@H]1n1cnc2c(=O)[nH]c(N)nc21` [2'-B-METHYL-GUANOSINE], the EC50 is more than 100 µM in the series on Human alphaherpesvirus 1; more than 100 µM in [1]; 2.4 µM in [4]; more than 100 µM in the series with Poliovirus 1; 1.8 µM in the series with Yellow fever virus. Further, the CC50 was more than 100 µM in series [2] (MDBK cells), more than 100 µM in series [3] and 90 µM in [5] (bhk-21). The compound also yielded a CC50 at 96 h in series [6] of more than 100 µM.

For `Nc1nc2c(ncn2COCCO)c(=O)[nH]1` [ACYCLOVIR], the EC50 (in [1]; in series [7]; in series [4]; in the series with Poliovirus 1; in the series with Coxsackievirus B2; with Yellow fever virus) was more than 100 µM each time. The CC50 in series [2] (MDBK cells), in [3] and in series [5] (BHK21 cells) was more than 100 µM in each case. This compound also yielded a CC50 at 96 h in series [6] of more than 100 µM.

Turning to `CN(C)CCCN(/N=N/c1ccccc1)c1cccc(C(F)(F)F)c1`, the EC50 with Human alphaherpesvirus 1 was 14 µM; in [1], more than 20 µM; in series [7] it was more than 38 µM; in series [4], more than 49 µM; in the series with Poliovirus 1 it was more than 20 µM; with Coxsackievirus B2 it was not below 20 µM. In addition, the EC50 in the series with Yellow fever virus was not below 49 µM. Also, the outcome (in series [8]; in the series with Vaccinia virus) was inactive. Besides, the results for the CC50 in [2] (MDBK cells), in [3] and in series [5] (BHK21 cells) were 38 µM, 20 µM and 49 µM, respectively. Further, in series [9], the inhibition entry is “inactive”. In addition, the CC50 at 96 h in series [6] is 14 µM.

Regarding `NC(=O)c1ncn([C@@H]2O[C@H](CO)[C@@H](O)[C@H]2O)n1` [RIBAVIRIN], the EC50 in the series with Human alphaherpesvirus 1 is more than 100 µM; in series [1], 7 µM; in [7] it was 7 µM; in series [4], more than 100 µM; with Poliovirus 1 it was more than 100 µM; with Coxsackievirus B2, more than 100 µM. In addition, the EC50 with Yellow fever virus is more than 100 µM. Further, the CC50 in series [2] (MDBK cells) is more than 100 µM; in [3], more than 100 µM; in [5] (BHK21 cells) it was more than 100 µM; in the series on MT4, 31 µM.

As to `Fc1ccc(F)c(/N=N/c2ccc(NC[C@@H]3CCCN4CCCC[C@H]34)c3c2CCCC3)c1`, the EC50 is more than 80 µM in the series on Human alphaherpesvirus 1; more than 80 µM in series [1]; more than 64 µM in series [7]; more than 38 µM in series [4]; more than 80 µM in the series with Coxsackievirus B2; more than 38 µM with Yellow fever virus. The result (in series [8]; in the series on Poliovirus 1; in the series on Vaccinia virus) was inactive. Moreover, the CC50 in series [2] (mdbk) came to 64 µM; in the series on Vero, 80 µM; in series [5] (bhk-21), 38 µM; in the series with MT4 it was 40 µM. In addition, the inhibition entry in series [9] is “inactive”.

Take `c1ccc(CN/N=N/c2ccccc2)cc1`: the EC50 (in the series on Human alphaherpesvirus 1; in series [1]; in series [7]; in series [4]; with Poliovirus 1; with Coxsackievirus B2) was more than 100 µM throughout. The EC50 in the series with Yellow fever virus is more than 100 µM. Further, the outcome (in series [8]; in the series with Vaccinia virus) was inactive. The CC50 in [2] (mdbk) is more than 100 µM; in the series with Vero, 100 µM; in [5] (bhk-21), more than 100 µM; with MT4, 42 µM. The inhibition entry in series [9] is “inactive”.

Regarding `CN(/N=N/c1ccccc1)c1ccccc1`, the EC50 is more than 50 µM in the series on Human alphaherpesvirus 1; 20 µM in series [1]; more than 100 µM in series [7]; more than 100 µM in series [4]; more than 50 µM with Poliovirus 1; more than 50 µM in the series with Coxsackievirus B2. Also, in the series on Yellow fever virus, the EC50 was more than 100 µM. The outcome (in series [8]; in the series on Vaccinia virus) was inactive. Besides, the CC50 in series [2] (mdbk) is more than 100 µM; in the series with Vero, 50 µM; in series [5] (bhk-21) it was more than 100 µM; in the series on MT4, 55 µM. The inhibition entry in [9] was “inactive”.

With `CN(C)CCCNc1ccc(/N=N/c2ccccc2)cc1`, the EC50 is more than 30 µM in the series with Human alphaherpesvirus 1; 25 µM in series [1]; 1.6 µM in series [7]; more than 31 µM in series [4]; more than 30 µM with Coxsackievirus B2; not below 31 µM in the series with Yellow fever virus. Besides, the outcome (in series [8]; with Poliovirus 1; with Vaccinia virus) was inactive. In addition, the CC50 in series [2] (mdbk) was 58 µM; in the series with Vero, 30 µM; in [5] (bhk-21) it was 31 µM; in the series with MT4, 17 µM. Also, the inhibition entry in series [9] was “inactive”.
